The nature of series [1]: Inhibition of Mycobacterium tuberculosis His6-tagged MabA expressed in Escherichia coli BL21 (DE3) assessed as reduction in HBCoA formation using AcAcCoA as substrate preincubated for 30 mins followed by substrate and 100 uM NADPH addition and measured after 15 mins by LC-MS/MS analysis.
Series [2] deals with Mycobacterium tuberculosis. Briefly: Antimycobacterial activity against GFP-tagged Mycobacterium tuberculosis H37Rv assessed as inhibition of microbial growth incubated for 5 days by fluorescence assay. To be noted: 120 h. Format: functional. The essentials:
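M. tuberculosis H37Rv expressing GFP, grown in 7H9 with 0.2% glycerol and 0.05% Tween80, diluted to OD600 0.02. Ten 3-fold dilutions from 300 μM to 15 nM, 0.3% DMSO. Incubated 5 days at 37 °C, fluorescence read at Ex/Em 485/535 nm. Two independent replicates. Rifampicin, isoniazid and ethionamide served as positive controls.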

Series [3] has as its system Mycobacterium tuberculosis. Description: Antimycobacterial activity against Mycobacterium tuberculosis H37Ra assessed as inhibition of microbial growth incubated for 4 weeks in culture medium at pH 6.8. Format: functional. To be noted: 672 h.
In series [4] the test system is Mycobacterium tuberculosis. Description: Inhibition of Mycobacterium tuberculosis His6-tagged MabA expressed in Escherichia coli BL21 (DE3) assessed as reduction in HBCoA formation at 1 mM using AcAcCoA as substrate preincubated for 10 to 30 mins followed by substrate and NADPH addition and measured after 15 mins by LC-MS/MS analysis relative to control. Particulars: time 10-45 min. The essentials:
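Single-point screen of His6-MabA purified by Ni2+-affinity. Compound at 1 mM was preincubated 10 or 30 min at 23 °C with 400 nM enzyme in 100 mM Hepes pH 7. Reaction ran 15 min with 50 µM AcAcCoA and 50 µM NADPH in 1% DMSO, then was stopped with 1% TFA containing 5 µM butyryl-CoA internal standard. HBCoA/BCoA was measured by LC-MS/MS MRM. % inhibition was taken relative to DMSO and 200 µM INH-NADP adduct controls.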

The nature of series [5]: Lipophilicity, logD of compound in octanol and PBS buffer at pH 7.4 incubated for 2 hrs under shaking condition by LC-MS/MS analysis. In kind it is physicochemical. The essentials: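 10 mM DMSO stock diluted 1:50 into 1/1 octanol/PBS pH 7.4, shaken 2 h at room temperature. Each phase was diluted in MeOH and quantified by LC-MS/MS MRM (ES−). LogD is the log of the octanol/PBS concentration ratio. Run in triplicate.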

Series [6] can be described thus: Solubility of compound in PBS buffer at pH 7.4 incubated for 24 hrs under shaking conditions by LC-MS/MS analysis. Format: physicochemical. The essentials:
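10 mM DMSO stock diluted 1:50 into PBS pH 7.4 or MeOH, in triplicate. Shaken 24 h at room temperature, centrifuged and filtered through 0.45 μm, then diluted in MeOH for LC-MS/MS MRM. Solubility is the PBS/MeOH signal-area ratio.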

In series [7] the test system is Mycobacterium tuberculosis. Description: Binding affinity to Mycobacterium tuberculosis His6-tagged MabA expressed in Escherichia coli BL21 (DE3) at 100 uM by 19FNMR analysis.
In series [8] the test system is Mycobacterium tuberculosis. Description: Inhibition of Mycobacterium tuberculosis His6-tagged MabA expressed in Escherichia coli BL21 (DE3) assessed as reduction in HBCoA formation up to 100 uM using AcAcCoA as substrate preincubated for 10 to 30 mins followed by substrate and NADPH addition and measured after 15 mins by LC-MS/MS analysis. To be noted: dose microM <=100, time 10-45 min.

Series [9] relates to Mycobacterium tuberculosis. Briefly: Non-competitive inhibition of Mycobacterium tuberculosis MabA expressed in Escherichia coli BL21 (DE3) assessed as reduction in HBCoA formation using AcAcCoA as substrate preincubated for 30 mins followed by substrate and 50 to 500 uM NADPH addition and measured after 15 mins by LC-MS/MS analysis. To be noted: time 45.0 min. The essentials:
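Dose-response MabA assay (400 nM enzyme, 50 μM AcAcCoA, 30 min preincubation at 22 °C, 15 min reaction, LC-MS/MS HBCoA/BCoA) run at NADPH 50 and 500 μM. Test compound was tested at 8 points, 3-fold from 1 mM to 0.46 μM. INH-NADP adduct was tested from 200 μM to 0.09 μM. IC50s were compared between NADPH levels.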

Calls of active or inactive are those of the source. No cut-off for these calls is given here. A value given as a limit tells only on which side of the number the result lay.

Broadly, the IC50 is the concentration at which inhibition is half-maximal. For orientation: MIC90 means an inhibitory concentration at the 90% level, which refers to growth in some studies and to a panel of isolates in others. The term MIC denotes the lowest concentration that inhibits growth of the organism. Usually inhibition stands for the relative decrease from the control value, in per cent. As a reminder, the logD is lipophilicity at a set pH, counting ionised and neutral species. High values mean a more lipophilic compound, low ones a more hydrophilic compound. The thermodynamic solubility is solubility found after equilibrating the solid with the medium.

As for `O=C1Nc2ccc(Br)cc2C1=O`, in series [1], the IC50 came out at 72 µM. Also, in [2], the MIC90 was > 300 µM.

`O=C1NC(=S)NC(=O)C1C/C=C/c1ccccc1`: in series [1], the 50% inhibitory concentration (IC50) is 40 µM. Further, the MIC90 in [2] is > 300 µM.

`CC(=O)Oc1ccccc1C(=O)O` [ASPIRIN]: in [3], the MIC worked out at 33 mg/L.

`COC(=O)c1cc(I)ccc1NC(=O)OC(C)(C)C`: the IC50 in [1] is > 1000 µM. The inhibition in [4] is 0%.

For the compound `Cc1cccc(Nc2ccccc2C(=O)O)c1C` [MEFENAMIC ACID], the MIC in [3] is 33 mg/L.

In the case of `O=C(O)c1ccccc1O` [SALICYLIC ACID], the MIC in [3] stood at 33 mg/L.

In the case of `CN(C(=O)OC(C)(C)C)c1ccc(I)cc1C(=O)O`, the IC50 in series [1] turned out to be 1000 µM. Further, the inhibition in series [4] is 50%.

Regarding `O=C(CCCc1ccccc1)Nc1ccc(I)cc1C(=O)O`, in [1], the IC50 is 186 µM.

Consider `O=C(Nc1ccc(I)cc1C(=O)O)c1ccncc1`, for which the IC50 in [1] is > 400 µM.

In the case of `CO[C@H]1/C=C/O[C@@]2(C)Oc3c(C)c(O)c4c(O)c(c(/C=N/N5CCN(C)CC5)c(O)c4c3C2=O)NC(=O)/C(C)=C\C=C\[C@H](C)[C@H](O)[C@@H](C)[C@@H](O)[C@@H](C)[C@H](OC(C)=O)[C@@H]1C` [RIFAMPIN], in [2], the MIC is 0.004 mg/L.

For `CC(C)(C)OC(=O)Nc1ccc(Oc2ccccc2)cc1C(=O)O`, the IC50 in series [1] was found to be 243 µM. Further, the inhibition in series [4] was 100%.

For the compound `CC1(C#CC(=O)O)CC1(Cl)Cl` (stereo unspecified), the IC50 in series [1] is 25 µM. For the same compound, in series [2], the MIC90 was > 300 µM.

As to `O=C(Nc1ccc(I)cc1C(=O)O)c1ccc(Cl)nc1`, the IC50 in series [1] amounted to 147 µM.

On to `O=C(Nc1ccc(I)cc1C(=O)O)OCc1ccccc1`, for which the IC50 in series [1] is 92 µM. Besides, in series [4], the inhibition was found to be 100%.

For `CC(C)(C)OC(=O)Nc1ccc(Cl)cc1C(=O)O`, the IC50 in [1] is > 500 µM. Further, in series [4], the inhibition worked out at 77%.

On to `O=C(Nc1ccc(I)cc1C(=O)O)c1ccc(Cl)c(Cl)c1`, for which, in series [1], the IC50 was found to be 38 µM. For the same compound, in series [2], the MIC90 came out at 300 µM. This compound also had a logD at 2 h in series [5] of 3.4. Also, the solubility (thermodynamic) at 24 h in [6] was > 200 µM.

With `O=C(Nc1ccc(I)cc1C(=O)O)c1ccc(C(F)(F)F)cc1`, the result in [7] was Active. The IC50 in [1] amounted to 69 µM.

Take `O=C(O)c1ccccc1` [BENZOIC ACID]: the MIC in series [3] was found to be 33 mg/L.

Take `CCc1cc(C(N)=S)ccn1` [ETHIONAMIDE]: the MIC in series [2] was determined as 2 mg/L.

For the compound `Oc1cc(Cl)ccc1Oc1ccc(Cl)cc1Cl`, in [8], the inhibition result is “inactive”.

As for `O=C(O)c1cc(I)ccc1NC(=O)C1CC1`, the IC50 in series [1] was > 500 µM.

Turning to `CC(C)(C)OC(=O)Nc1cc2ccccc2cc1C(=O)O`, the IC50 in series [1] turned out to be 310 µM. Moreover, the inhibition in series [4] worked out at 100%.

For `CC(C)(C)OC(=O)Nc1ccc(Br)cc1C(=O)O`, in series [1], the IC50 is 470 µM. Further, in [4], the inhibition stood at 95%.

On to `O=C(Nc1ccc(I)cc1C(=O)O)c1ccc(Cl)c(C(F)(F)F)c1`, for which, in series [7], the outcome was Active. Further, in series [1], the IC50 came out at 59 µM.

Regarding `O=C(Cc1ccccc1)Nc1ccc(I)cc1C(=O)O`, the IC50 in series [1] is > 500 µM.

For the compound `O=C(Nc1ccc(I)cc1C(=O)O)c1ccccc1`, the IC50 in [1] came to 145 µM.

For `O=C(O)c1cc(I)ccc1NC(=O)C1CCc2ccccc2C1` (stereo unspecified), in series [1], the IC50 stood at 109 µM.

Regarding `CC(C)(C)OC(=O)Nc1ccccc1C(=O)O`, the IC50 in series [1] was > 1000 µM. In series [4], the inhibition was found to be 31%.

As to `CC(C)(C)OC(=O)Nc1ccc(F)cc1C(=O)O`, in series [1], the IC50 amounted to 470 µM. Besides, the inhibition in series [4] amounted to 38%.

`CC(C)COC(=O)Nc1ccc(I)cc1C(=O)O`: in series [1], the IC50 amounted to 310 µM. The inhibition in series [4] stood at 100%.

`CC(C)(C)OC(=O)Nc1ccc(-c2ccccc2)cc1C(=O)O`: the IC50 in series [1] amounted to 194 µM. Moreover, the inhibition in series [4] worked out at 100%.

`C/C=C/C=C/C(=O)Nc1c[nH]c(=O)[nH]c1=O`: in series [1], the IC50 amounted to 65 µM. For the same compound, in series [2], the MIC90 is > 300 µM.

For the compound `C=CCOC(=O)Nc1ccc(I)cc1C(=O)O`, the IC50 in series [1] is > 500 µM. Moreover, in series [4], the inhibition came to 83%.

As to `O=C(CCc1ccccc1)Nc1ccc(I)cc1C(=O)O`, the IC50 in series [1] was 295 µM.

Consider `O=C(O)c1cc2sccc2[nH]1`, for which the IC50 in [1] was determined as 185 µM. In addition, the MIC90 in series [2] is > 300 µM.

For the compound `COc1ccc(NC(=O)OC(C)(C)C)c(C(=O)O)c1`, in series [1], the IC50 was > 1000 µM. For the same compound, the inhibition in series [4] is 31%.

As to `O=C(O)c1cc(I)ccc1NC(=O)C1Cc2ccccc2C1`, in series [1], the IC50 is 140 µM.

Consider `O=C(Nc1ccc(I)cc1C(=O)O)c1ccc(Cl)cc1`, for which the IC50 in series [1] is 53 µM.

With `CC(C)(C)OC(=O)Nc1ccc(I)cc1C(=O)O`, the inhibition in series [4] is 100%. For the same compound, the MIC90 in series [2] was 300 µM. For the same compound, the inhibition result in series [9] is “Active”.

In the case of `NNC(=O)c1ccncc1` [ISONIAZID], the MIC in [2] stood at 0.125 mg/L.

For the compound `O=C(Nc1ccc(I)cc1C(=O)O)c1cccc(Cl)c1`, in series [1], the IC50 is 70 µM.

Regarding `O=C(Nc1ccc(I)cc1C(=O)O)c1ccc(Cl)cc1Cl`, in series [1], the IC50 was 126 µM.

As for `Cc1ccc(C(=O)Nc2ccc(I)cc2C(=O)O)cc1`, the IC50 in series [1] was 95 µM.

Turning to `CC/C(C)=C1\OC(=O)[C@H](C)[C@H](O)[C@H](Cc2cccnc2)NC(=O)[C@@H](NC(=O)c2ncccc2O)[C@@H](C)OC1=O`, in series [8], the inhibition result is “inactive”.

Consider `O=C(Nc1ccc(I)cc1C(=O)O)c1ccc(OC(F)(F)F)cc1`, for which the result in [7] was Active. Further, the IC50 in series [1] came out at 84 µM.
